# B1: tRNA (parent)
# chain: GUUCCGUUGGCGUAAUGGUAACGCGUCUCCCUCCUAAGGAGAAGACUGCGGGUUCGAGUCCCGUACGGAACG
# Variants of: B1
# Experiment: yeast fitness, log relative to wild type (ln ratio); higher = fitter; tRNA-Arg(CCU), competitive growth, 37 C, 1 M NaCl
# Procedure, shortened: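 For each genotype, fitness is defined as the natural log of its generation number over the wild type's. The tRNA-Arg(CCU) variant library was on a HIS3 centromeric plasmid in BY4742 with the chromosomal gene removed, and pools were first grown 4 generations in SC-HIS at 30 °C and then ~6.5 generations (~26.5 h) in SC-HIS 1M NaCl at 37 °C. Generations were calculated from OD-scaled log2 output/input frequency, weighted by inverse variance across replicates, using counts from 125 bp paired-end Illumina sequencing.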
row,Variant,yeast fitness (ln)
1,G6A C46U C66A C71U,-0.349
2,U2G G6U C27U A43C C66A A69G A70G C71U,-0.371
3,U2G G6U C27U C66A A70U C71U,-0.275
4,U2C G6A C27U A43C C66U A70U,-0.091
5,U2G A43C C66A A70U C71U,-0.316
6,U2G G6U C27U C46U A69G A70U C71U,-0.387
7,G1A U2G G6U C27U C46U,-0.217
8,C27U C46U,-0.0139
9,U2C G6U C27U C46U A69G C71U,-0.232
10,G1A G6A C27U C66A A70U C71U,-0.292
11,U2G G6A C27U A69G A70U,-0.151
12,G1A A43C C66A A70U,-0.129
13,U2G A70U C71U,-0.017
14,U2G C27U A43C C46U C66A C71U,-0.182
15,G1A A43C C46U A69G,-0.261
16,G1A C27U C46U A70U C71U,-0.178
17,G1A U2C C27U C46U A70G C71U,-0.0196
18,U2G G6U C27U C66U A70U C71U,-0.343
19,U2C G6A C27U A43C C46U A70U,-0.0327
20,G1A U2C G6U C27U A43C C46U,-0.0772
21,G1A G6U C46U C66U A70G C71U,-0.277
22,G1A U2G C46U C66U A69G A70G,-0.172
23,U2G G6A C27U C66U A69G,-0.193
24,G1A G6A C27U A43C C46U C66U C71U,-0.166

row,Variant,yeast fitness (ln)
1,U2G G6U C27U A69G A70U C71U,-0.515
2,G1A U2G G6U C27U A43C C66U A70G C71U,-0.346
3,U2C C27U C71U,-0.273
4,G6A C27U C46U C66U A70G C71U,-0.387
5,U2C G6U A69G C71U,-0.0844
6,G6U A43C C46U A69G C71U,-0.234
7,U2G G6A A43C C46U C66A A69G A70G C71U,-0.212
8,G1A U2C G6A C27U A70U C71U,-0.109
9,U2C G6U C46U C66A A69G A70U,-0.143
10,G1A U2C C27U A70U,-0.0826
11,U2C G6A A43C C66U A69G A70G,-0.0192
12,G1A U2G C27U A43C A69G A70U C71U,-0.353
13,G6A C66U A70G C71U,-0.358
14,G6A C27U A43C C46U C66A A69G A70U C71U,-0.471
15,G1A G6A C46U C66U A70U C71U,-0.0831
16,G1A U2C A43C C66A A69G A70G C71U,-0.238
17,G6U C27U C66A A69G,-0.0157
18,G6U A43C A70U,-0.164
19,U2G C27U A43C C46U C66U A69G,-0.231
20,U2G A43C,-0.0825
21,G1A U2G G6A A43C C46U C66U A70G C71U,-0.266
22,G1A U2G C66A A70G,-0.114
23,G1A A43C A69G C71U,-0.0687
24,G6U C27U C46U C66U C71U,-0.359

row,Variant,yeast fitness (ln)
1,G1A U2G C46U C66A A70U C71U,-0.152
2,G1A G6A C27U C46U C66U A70G C71U,-0.21
3,G1A G6A C27U C66U,-0.283
4,G1A C27U A43C C46U C66U C71U,-0.219
5,U2G G6A C46U A70U C71U,-0.449
6,U2C C27U A43C C46U C66U A69G C71U,-0.281
7,G1A U2C G6A A43C C66U A70G C71U,-0.00743
8,G1A G6A C27U A43C C46U A70G C71U,-0.315
9,G1A C27U C46U C66A C71U,-0.148
10,U2G G6A C27U A69G A70U C71U,-0.383
11,G1A U2C G6U C27U C46U A69G A70U C71U,-0.392
12,U2G C27U C46U C66U,-0.0703
13,G1A U2C C27U A43C A69G A70G C71U,-0.0597
14,G1A C27U A43C C66U C71U,-0.437
15,G1A G6U C27U C46U A70G C71U,-0.262
16,G1A U2G C27U C46U C66U A70U,-0.123
17,G6U A70U C71U,-0.14
18,G1A U2G G6U A43C,-0.257
19,U2G G6A C27U A43C C66A A69G A70G,-0.368
20,U2G G6A C46U A70U,0.00257
21,G6A C46U C66U A69G A70U C71U,-0.35
22,G1A U2G G6A C27U A43C C46U C66A A70G C71U,-0.478
23,G1A U2G G6A C27U A43C C66A A69G A70G C71U,-0.351
24,U2C G6A C46U C66A A70U C71U,-0.0695

row,Variant,yeast fitness (ln)
1,U2G G6A C46U C66U A70G C71U,-0.35
2,G1A C27U A43C C66U A69G A70G,-0.295
3,G1A U2G C27U A43C C66U A70G,-0.315
4,U2G G6A A69G,-0.135
5,U2C G6A A43C C46U C66A A69G A70G C71U,-0.112
6,U2G G6U C27U A43C C66U A70G,-0.356
7,U2G G6A C27U A43C A70G C71U,-0.221
8,G1A G6U A43C C46U C66U A70U C71U,-0.432
9,G1A U2C G6U C46U C66U A69G A70G C71U,-0.0644
10,G1A G6U A69G A70G,-0.198
11,U2C C27U A43C C46U C66A A69G A70G C71U,-0.15
12,C27U C46U C66A A70G C71U,-0.129
13,U2G A43C A69G A70U,-0.023
14,U2C G6U C66A A69G A70G,-0.0222
15,G1A U2G G6U A43C C66A A70U C71U,-0.387
16,U2G G6A C27U C66U A70G,-0.227
17,G1A C46U C66U A69G A70G C71U,-0.158
18,G1A C27U A43C C46U C66A A70U C71U,-0.359
19,G1A U2C G6U C27U A43C A70U C71U,-0.294
20,C27U A69G A70G C71U,-0.223
21,G1A U2C C27U A69G A70G C71U,-0.0512
22,G1A G6U C27U A43C C46U C66U A70G C71U,-0.596
23,G6U A43C C46U C66U A69G A70U,-0.347
24,G1A U2C C46U A69G A70G,-0.029

row,Variant,yeast fitness (ln)
1,U2G G6U C27U A43C C46U C66A A69G A70U,-0.357
2,G1A U2G A70U,-0.124
3,U2G G6U A43C C66A A69G A70G,-0.256
4,G1A C27U C66A A69G A70U,-0.19
5,G1A U2C G6U A43C C66A A70G,-0.0507
6,G1A U2G G6A C27U C46U C66A A69G A70G C71U,-0.317
7,U2G A43C A70U,-0.00614
8,G6A C46U C66U A70G,-0.0166
9,G1A A43C C46U C66U A69G C71U,-0.295
10,U2G G6A C46U C66A C71U,-0.134
11,U2C G6U C27U A43C C46U C66A A69G A70U,-0.101
12,G1A G6A A43C C46U C66A A70U C71U,-0.171
13,G6U A43C C46U,-0.193
14,A43C C46U A69G,0.00452
15,G1A G6A A43C C46U C66U A69G A70U C71U,-0.4
16,U2C G6U C66U A69G A70G C71U,-0.346
17,G1A U2C G6U A69G A70U C71U,-0.277
18,G6A A43C C71U,-0.144
19,U2G G6U C27U A43C C46U,-0.127
20,U2C C27U A43C C46U C66U A69G A70U C71U,-0.46
21,G1A U2G G6U C66U A69G A70U C71U,-0.553
22,G1A G6A A70G,-0.156
23,U2G C27U A43C C66U A69G C71U,-0.354
24,G1A U2G C27U A43C A70G,-0.176

row,Variant,yeast fitness (ln)
1,G1A G6U C27U C46U C66A A69G A70G C71U,-0.58
2,U2C G6A C27U A43C C46U A69G A70G,-0.0933
3,G1A U2C A43C A70U,-0.108
4,G1A C46U C66U,-0.118
5,G6U C27U A69G A70U,-0.214
6,G1A U2G G6U A43C C46U,-0.117
7,G1A C27U C46U C71U,-0.0338
8,U2G G6U C27U A70G C71U,-0.285
9,G1A U2G G6U C27U C46U C66U A69G A70U,-0.339
10,G1A U2G G6A C27U C46U C66A A70U,-0.187
11,U2C C27U A43C C66A A70G,-0.0848
12,G6U A43C C46U C66A A70G C71U,-0.227
13,U2G G6A A43C C46U C66U A69G A70U,-0.0409
14,U2G G6U C27U A43C C66U A69G A70U,-0.466
15,G1A U2C G6A C27U C46U A69G A70G C71U,-0.489
16,G1A U2C A43C C46U C66U A70U C71U,-0.202
17,G1A U2C G6U C27U C66U A69G A70G C71U,-0.251
18,U2C G6U A43C C66A A70U,-0.168
19,U2G G6U C27U A43C C46U C66U A69G A70G,-0.318
20,G1A U2C G6U C27U C66A A70G,-0.141
21,U2C G6A C27U A43C C46U C71U,-0.115
22,G1A U2C G6U C27U A70G,-0.186
23,G1A U2G C46U C66U A69G A70G C71U,-0.195
24,G1A U2C G6U C46U C66U A69G A70U C71U,-0.317

row,Variant,yeast fitness (ln)
1,G6A C46U C66U A69G A70G,-0.0235
2,G1A G6A A69G A70U C71U,-0.247
3,G6A A43C C46U C66U,-0.00855
4,G1A A43C C46U C66A A69G A70U C71U,-0.36
5,G1A U2G G6U A43C C66U A70U C71U,-0.237
6,G1A C27U A43C C66A C71U,-0.277
7,U2G G6U A43C C46U A69G A70U C71U,-0.426
8,A69G A70U,-0.0431
9,U2G G6U C27U C46U A69G A70U,-0.153
10,G6A C27U C46U C66A,-0.126
11,G1A U2C G6U C46U C66A A70U C71U,-0.0961
12,U2C G6U C27U C46U C66A A70U C71U,-0.161
13,G1A G6A A43C C46U C66A C71U,-0.26
14,G1A U2G C27U A43C C46U A70G,-0.124
15,G1A U2G G6U C27U C46U C66U A70G C71U,-0.307
16,G1A A70U,-0.044
17,U2C G6U A70G C71U,-0.0899
18,G1A U2C G6U A43C C46U C66U A69G A70G C71U,-0.201
19,G1A U2G G6A C27U C46U,-0.154
20,U2C C66A A69G A70G C71U,-0.105
21,U2G G6U C66U A69G C71U,-0.239
22,G1A G6A C27U C46U A69G A70U C71U,-0.36
23,G1A C27U A43C C46U,-0.131
